Key:
[1] = target: T1, Adenosine receptor A1 (Rattus norvegicus) (UniProt P25099); test: Displacement of [3H]CCPA from adenosine receptor A1 in rat brain cortical membranes at 1 uM; type: cell membranes
T1 sequence (whole entry): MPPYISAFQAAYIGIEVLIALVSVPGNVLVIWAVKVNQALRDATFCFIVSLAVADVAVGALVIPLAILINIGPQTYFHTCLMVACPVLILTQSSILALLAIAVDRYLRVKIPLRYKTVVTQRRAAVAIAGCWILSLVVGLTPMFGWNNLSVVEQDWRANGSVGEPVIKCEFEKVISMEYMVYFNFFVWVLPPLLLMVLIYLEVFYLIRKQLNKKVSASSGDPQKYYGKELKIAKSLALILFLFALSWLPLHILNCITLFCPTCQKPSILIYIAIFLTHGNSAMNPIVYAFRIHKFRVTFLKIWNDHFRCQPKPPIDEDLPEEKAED
How it was run: (§1)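 Native rat receptors: A1 in brain cortical membranes with [3H]CCPA, A2A in brain striatal membranes, from frozen unstripped rat brains. Compounds were first screened at a single high concentration in three independent experiments. Active compounds then had full inhibition curves over at least 3 orders of magnitude of concentration.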

Adenosine receptor A1 [2] = target: T2, Adenosine receptor A1 (Homo sapiens, UniProt P30542); test: Displacement of [3H]CCPA from recombinant human adenosine receptor A1 expressed in CHO cell membranes
T2 sequence (P30542 whole entry): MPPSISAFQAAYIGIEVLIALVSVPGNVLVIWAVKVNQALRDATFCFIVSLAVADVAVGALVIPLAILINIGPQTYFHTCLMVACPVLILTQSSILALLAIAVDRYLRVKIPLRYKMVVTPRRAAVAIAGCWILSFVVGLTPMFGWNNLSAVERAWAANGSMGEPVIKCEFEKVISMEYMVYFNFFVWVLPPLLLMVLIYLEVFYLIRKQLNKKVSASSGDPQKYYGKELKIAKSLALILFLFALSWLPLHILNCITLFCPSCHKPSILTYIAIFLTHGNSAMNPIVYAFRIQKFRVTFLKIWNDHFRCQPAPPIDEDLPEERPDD
How it was run: (§2)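 Membranes came from CHO cells expressing recombinant receptors (human A1, A2A, A2B, A3; rat A2B, A3). Radioligands were [3H]CCPA for A1 and [3H]PSB-11 or [3H]NECA for A3. A single high concentration was screened first, in three experiments for A1/A2A and two for A2B/A3. Full inhibition curves spanning at least 3 log units were run for potent compounds.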

Adenosine receptor A2a [3] = target: Adenosine receptor A2a (Rattus norvegicus, UniProt P30543); test: Displacement of [3H]MSX2 from adenosine receptor A2a in rat brain striatal membranes; type: cell membranes, Membrane; how it was run: as §1
Sequence of Adenosine receptor A2a (Rattus norvegicus, UniProt P30543) (P30543 whole entry): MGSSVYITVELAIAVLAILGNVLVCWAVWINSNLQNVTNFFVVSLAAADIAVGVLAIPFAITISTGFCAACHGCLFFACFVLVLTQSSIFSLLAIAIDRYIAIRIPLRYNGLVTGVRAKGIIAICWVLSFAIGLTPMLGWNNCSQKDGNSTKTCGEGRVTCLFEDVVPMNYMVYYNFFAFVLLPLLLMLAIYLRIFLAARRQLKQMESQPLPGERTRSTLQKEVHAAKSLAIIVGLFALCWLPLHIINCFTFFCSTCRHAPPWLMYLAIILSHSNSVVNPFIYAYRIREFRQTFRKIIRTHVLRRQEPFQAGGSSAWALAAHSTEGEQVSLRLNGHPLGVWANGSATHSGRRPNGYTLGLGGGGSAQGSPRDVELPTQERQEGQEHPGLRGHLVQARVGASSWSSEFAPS

Adenosine receptor A2b [4] = target: T3, Adenosine receptor A2b (Homo sapiens, UniProt P29275); test: Displacement of [3H]PSB-603 from recombinant human adenosine receptor A2b expressed in CHO cell membranes
T3 sequence (P29275 whole entry): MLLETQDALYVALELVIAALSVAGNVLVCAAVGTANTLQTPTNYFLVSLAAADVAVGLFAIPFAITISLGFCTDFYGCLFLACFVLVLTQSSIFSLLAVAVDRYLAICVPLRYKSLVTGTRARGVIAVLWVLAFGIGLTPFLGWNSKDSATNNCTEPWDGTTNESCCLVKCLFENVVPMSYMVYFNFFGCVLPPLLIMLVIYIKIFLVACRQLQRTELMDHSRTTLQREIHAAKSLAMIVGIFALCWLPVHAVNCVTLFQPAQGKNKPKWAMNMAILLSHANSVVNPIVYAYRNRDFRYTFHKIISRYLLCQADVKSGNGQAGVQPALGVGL
How it was run: (§3)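 Membranes came from CHO cells expressing recombinant receptors (human A1, A2A, A2B, A3; rat A2B, A3). Radioligands were [3H]CCPA for A1 and [3H]PSB-11 or [3H]NECA for A3. A single high concentration was screened first, in three experiments for A1/A2A and two for A2B/A3.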

[5] = target: T4, Adenosine receptor A2b (Rattus norvegicus) (UniProt P29276); test: Displacement of [3H]PSB-603 from recombinant rat adenosine receptor A2b expressed in CHO cell membranes at 1 uM; how it was run: as §2
T4 sequence (whole entry): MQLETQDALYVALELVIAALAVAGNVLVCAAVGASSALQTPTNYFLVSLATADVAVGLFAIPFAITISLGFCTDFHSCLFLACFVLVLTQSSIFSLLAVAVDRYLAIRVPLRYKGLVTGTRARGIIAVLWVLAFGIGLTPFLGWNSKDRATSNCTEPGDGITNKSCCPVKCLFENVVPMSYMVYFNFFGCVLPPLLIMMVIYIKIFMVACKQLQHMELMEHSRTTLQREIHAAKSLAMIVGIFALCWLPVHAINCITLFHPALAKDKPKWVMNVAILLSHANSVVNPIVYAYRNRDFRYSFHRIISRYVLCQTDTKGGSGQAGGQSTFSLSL

[6] = target: T5, Adenosine receptor A1 (Homo sapiens) (UniProt P30542); test: Displacement of [3H]CCPA from recombinant human adenosine receptor A1 expressed in CHO cell membranes at 1 uM; how it was run: as §2
T5 sequence (whole entry): T2 sequence (P30542 whole entry)

[7] = target: Adenosine receptor A2a (Rattus norvegicus) (UniProt P30543); test: Displacement of [3H]MSX2 from Adenosine receptor A2a in rat brain striatal membranes at 1 uM; type: cell membranes; details: Membrane; how it was run: as §1
Sequence of Adenosine receptor A2a (Rattus norvegicus) (P30543 whole entry): as the sequence (P30543 whole entry) above

Adenosine receptor A2a [8] = target: T6, Adenosine receptor A2a (Homo sapiens, UniProt P29274); test: Displacement of [3H]MSX2 from recombinant human adenosine receptor A2a expressed in CHO cell membranes; how it was run: as §2
T6 sequence (P29274 whole entry): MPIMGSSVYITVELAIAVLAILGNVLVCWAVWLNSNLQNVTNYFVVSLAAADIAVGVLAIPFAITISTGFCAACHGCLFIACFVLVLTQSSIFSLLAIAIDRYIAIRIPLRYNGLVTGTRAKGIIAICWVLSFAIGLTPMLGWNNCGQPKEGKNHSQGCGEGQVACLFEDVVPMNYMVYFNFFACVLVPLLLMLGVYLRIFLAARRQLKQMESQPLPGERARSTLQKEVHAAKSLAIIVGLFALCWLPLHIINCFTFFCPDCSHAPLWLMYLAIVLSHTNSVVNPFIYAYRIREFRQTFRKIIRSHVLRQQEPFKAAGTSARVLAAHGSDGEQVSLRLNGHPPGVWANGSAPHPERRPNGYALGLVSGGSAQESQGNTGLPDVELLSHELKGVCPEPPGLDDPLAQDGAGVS

[9] = target: T7, Adenosine receptor A3 (Rattus norvegicus) (UniProt P28647); test: Displacement of [3H]NECA from recombinant rat adenosine receptor A3 expressed in CHO cell membranes at 1 uM; how it was run: as §2
T7 sequence (whole entry): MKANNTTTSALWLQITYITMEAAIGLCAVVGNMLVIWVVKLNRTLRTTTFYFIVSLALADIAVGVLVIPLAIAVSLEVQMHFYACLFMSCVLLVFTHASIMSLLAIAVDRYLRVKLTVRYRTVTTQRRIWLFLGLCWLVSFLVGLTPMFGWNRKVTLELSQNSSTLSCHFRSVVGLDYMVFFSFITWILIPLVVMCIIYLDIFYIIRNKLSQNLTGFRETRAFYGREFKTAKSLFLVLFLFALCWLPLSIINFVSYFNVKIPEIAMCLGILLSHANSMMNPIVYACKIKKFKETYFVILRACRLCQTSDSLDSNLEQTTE

[10] = target: T8, Adenosine receptor A2b (Homo sapiens) (UniProt P29275); test: Displacement of [3H]PSB-603 from recombinant human adenosine receptor A2b expressed in CHO cell membranes at 1 uM; how it was run: as §2
T8 sequence (whole entry): T3 sequence (P29275 whole entry)

Adenosine receptor A2a [11] = target: T6, Adenosine receptor A2a; test: Displacement of [3H]MSX2 from recombinant human adenosine receptor A2a expressed in CHO cell membranes at 1 uM; how it was run: as §2
Adenosine receptor A3 [12] = target: T9, Adenosine receptor A3 (Rattus norvegicus, UniProt P28647); test: Displacement of [3H]NECA from recombinant rat adenosine receptor A3 expressed in CHO cell membranes; how it was run: as §3
T9 sequence (P28647 whole entry): T7 sequence (whole entry)

Adenosine receptor A1 [13] = target: T10, Adenosine receptor A1 (Rattus norvegicus, UniProt P25099); test: Displacement of [3H]CCPA from adenosine receptor A1 in rat brain cortical membranes; type: cell membranes
T10 sequence (P25099 whole entry): T1 sequence (whole entry)
How it was run: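 Native rat receptors: A1 in brain cortical membranes with [3H]CCPA, A2A in brain striatal membranes, from frozen unstripped rat brains. Compounds were first screened at a single high concentration in three independent experiments.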

Adenosine receptor A2b [14] = target: T11, Adenosine receptor A2b (Rattus norvegicus, UniProt P29276); test: Displacement of [3H]PSB-603 from recombinant rat adenosine receptor A2b expressed in CHO cell membranes; how it was run: as §3
T11 sequence (P29276 whole entry): T4 sequence (whole entry)

[15] = target: T12, Adenosine receptor A3 (Homo sapiens) (UniProt P0DMS8); test: Displacement of [3H]PSB11 from recombinant human adenosine receptor A3 expressed in CHO cell membranes at 1 uM; how it was run: as §2
T12 sequence (whole entry): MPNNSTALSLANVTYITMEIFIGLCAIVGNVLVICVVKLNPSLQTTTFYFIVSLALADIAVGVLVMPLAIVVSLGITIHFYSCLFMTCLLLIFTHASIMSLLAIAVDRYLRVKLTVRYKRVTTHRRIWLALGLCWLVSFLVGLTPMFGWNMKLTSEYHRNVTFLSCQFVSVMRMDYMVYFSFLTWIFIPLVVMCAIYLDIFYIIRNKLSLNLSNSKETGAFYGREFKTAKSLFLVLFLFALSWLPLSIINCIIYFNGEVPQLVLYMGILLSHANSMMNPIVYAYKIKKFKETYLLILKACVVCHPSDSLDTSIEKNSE

Adenosine receptor A3 [16] = target: T13, Adenosine receptor A3 (Homo sapiens, UniProt P0DMS8); test: Displacement of [3H]PSB-11 from recombinant human adenosine receptor A3 expressed in CHO cell membranes
T13 sequence (P0DMS8 whole entry): T12 sequence (whole entry)

| Compound | inhibition [1] | Ki (Adenosine receptor A1 [2]) | Ki (Adenosine receptor A2a [3]) | Ki (Adenosine receptor A2b [4]) | inhibition [5] | inhibition [6] | inhibition [7] | Ki (Adenosine receptor A2a [8]) | inhibition [9] | inhibition [10] | inhibition (Adenosine receptor A2a [11]) | Ki (Adenosine receptor A3 [12]) | Ki (Adenosine receptor A1 [13]) | Ki (Adenosine receptor A2b [14]) | inhibition [15] | Ki (Adenosine receptor A3 [16]) |
| --- | --- | --- | --- | --- | --- | --- | --- | --- | --- | --- | --- | --- | --- | --- | --- | --- |
| CCCCn1c(=O)c2c(nc3n2CCCN3c2ccc(OCCN3CCCCC3)cc2)n(CCCC)c1=O | 65% | 0.713 µM | 1.48 µM | > 1 µM | 9% | 42% | 49% | 0.921 µM | 20% | 41% | 53% | > 1 µM | 0.127 µM | > 1 µM | 48% | – |
| CCCCn1c(=O)c2c(nc3n2CCCN3c2ccc(OCCN3CCCC3)cc2)n(CCCC)c1=O | 69% | 0.658 µM | 0.989 µM | > 1 µM | 15% | 41% | 49% | 0.666 µM | 20% | 34% | 68% | > 1 µM | 0.072 µM | > 1 µM | 48% | – |
| Cn1c(=O)c2c(nc3n2CCCN3c2ccc(OCCN3CCCC3)cc2)n(C)c1=O | 3% | – | > 1 µM | > 1 µM | – | – | 13% | – | – | 3% | – | – | > 1 µM | – | 0% | > 1 µM |
| CCCn1c(=O)c2c(nc3n2CCCN3c2ccc(OCCN3CCCCC3)cc2)n(CCC)c1=O | 44% | – | > 1 µM | > 1 µM | – | – | 44% | – | – | 18% | – | – | 0.254 µM | – | 29% | > 1 µM |
| CN(C)CCOc1ccc(CCN2CCCn3c2nc2c3c(=O)n(C)c(=O)n2C)cc1 | -2% | – | 0.653 µM | > 1 µM | – | – | 49% | – | – | 9% | – | – | > 1 µM | – | -5% | > 1 µM |

Further lines, results first:

| inhibition [1] | Ki (Adenosine receptor A1 [2]) | Ki (Adenosine receptor A2a [3]) | Ki (Adenosine receptor A2b [4]) | inhibition [5] | inhibition [6] | inhibition [7] | Ki (Adenosine receptor A2a [8]) | inhibition [9] | inhibition [10] | inhibition (Adenosine receptor A2a [11]) | Ki (Adenosine receptor A3 [12]) | Ki (Adenosine receptor A1 [13]) | Ki (Adenosine receptor A2b [14]) | inhibition [15] | Ki (Adenosine receptor A3 [16]) | Compound |
| --- | --- | --- | --- | --- | --- | --- | --- | --- | --- | --- | --- | --- | --- | --- | --- | --- |
| 14% | 2.02 µM | 0.271 µM | > 0.5 µM | 14% | 20% | 80% | 2.18 µM | 19% | 42% | 30% | – | – | – | – | – | CCn1c(=O)c2c(nc3n2CCCN3CCc2ccc(O)cc2)n(CC)c1=O |
| 55% | 1.19 µM | 1.46 µM | > 1 µM | 6% | 30% | 49% | 1.01 µM | 16% | 6% | 54% | > 1 µM | 0.137 µM | > 1 µM | 44% | > 1 µM | CCCCn1c(=O)c2c(nc3n2CCCN3c2ccc(OCCN(CC)CC)cc2)n(CCCC)c1=O |
| 33% | – | 0.464 µM | 0.663 µM | – | – | 67% | – | – | 58% | – | – | 0.37 µM | – | 24% | > 1 µM | CCCn1c(=O)c2c(nc3n2CCCN3CCc2ccc(O)cc2)n(CCC)c1=O |
| 47% | – | 1.37 µM | 0.337 µM | – | – | 47% | – | – | 62% | – | – | 0.172 µM | – | 48% | 0.89 µM | CCCCn1c(=O)c2c(nc3n2CCCN3CCc2ccc(OCCN3CCOCC3)cc2)n(CCCC)c1=O |
| 47% | – | > 1 µM | > 1 µM | – | – | 44% | – | – | 17% | – | – | 0.18 µM | – | 17% | > 1 µM | CCCn1c(=O)c2c(nc3n2CCCN3c2ccc(OCCN(C)C)cc2)n(CCC)c1=O |
